The record followed here is ChEMBL document CHEMBL1140591, “Syntheses of novel myxopyronin B analogs as potential inhibitors of bacterial RNA polymerase” (Bioorg Med Chem Lett, 2007).

In general, MIC refers to the smallest concentration in the dilution series that meets the test's criterion for growth inhibition. Broadly, the inhibition is the share of the control response that was lost under treatment. By IC50 is commonly meant the concentration needed to halve the response being measured.

Structures are written as SMILES. ≈ marks a conversion by molar mass, not a printed value.

Data set [1] relates to CEM-SS. As to the kind of experiment: Cytotoxicity against human CEM-SS cells upto 40 uM after 3 days. The class given is cell-based. As to conditions: 72 h. The method in brief: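 CEM-SS T lymphocytes were incubated with compound for 3 days and then treated with XTT. The signal was read […] at 450 nm/650 nm, and CC50 was determined from the readings.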
The subject of data set [2] is Staphylococcus aureus. As to the kind of experiment: Antibacterial activity against Staphylococcus aureus. The format is functional.
In data set [3] the test system is Escherichia coli. As to the kind of experiment: Antibacterial activity against Escherichia coli. The class given is functional. An outline of the steps:
(§1)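 MIC determined by growth inhibition testing; the same test was also run against S. aureus.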

Data set [4] deals with Escherichia coli. In words: Inhibition of Escherichia coli DNA-dependent RNA polymerase at 10 uM by nucleotide coupled NADPH/pyrophosphate release assay.
In data set [5] the test system is Escherichia coli. In words: Antibacterial activity against Escherichia coli Tol C mutant. The format is functional. The method in brief: as §1
Data set [6] is described as follows: Inhibition of Escherichia coli DNA-dependent RNA polymerase by nucleotide coupled NADPH/pyrophosphate release assay. An outline of the steps: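 In the pyrophosphate-release coupled assay, NADPH was monitored by fluorescence (emission ~440 nm) instead of absorbance at 340 nm. Some compounds were also tested by incorporation of radiolabeled nucleotide into RNA.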

Consider `CCCC/C(C)=C/C=C(\C)C(=O)c1ccc(C(C)CC/C=C/NC(=O)OC)cc1O` (stereo not drawn), for which the Activity result in data set [1] is “Non-toxic”. The MIC in data set [2] and in data set [3] was more than 64 µg/mL in each case. Moreover, the inhibition in data set [4] was 38%.

Turning to `CCCC/C(C)=C/C=C(\C)C(=O)c1c(O)cc([C@H](C)CC/C=C/NC(=O)OC)oc1=O` [MYXOPYRONIN B], the Activity entry in data set [1] was “Non-toxic”. For the same compound, the MIC in data set [5] was 2 µg/mL (≈ 4.63 µM); in data set [2] it was 1 µg/mL (≈ 2.32 µM); in data set [3], more than 64 µg/mL. The same compound registered an IC50 in data set [6] of 0.92 µM.

For the compound `CCCC/C(C)=C/C=C(\C)C(=O)c1c(O)cc(CCC/C=C/NC(=O)OC)oc1=O` [DESMETHYL MYXOPYRONIN B], in data set [1], the Activity result is “Non-toxic”. The results for the MIC in data set [5], in data set [2] and in data set [3] were 1 µg/mL (≈ 2.4 µM), 4 µg/mL (≈ 9.58 µM) and more than 64 µg/mL, respectively. The IC50 in data set [6] was determined as 0.34 µM.

Consider `COC(=O)N/C=C/CCC(C)c1cc(O)c(C(=O)NC/C=C(\C)CCC=C(C)C)c(=O)o1` (stereo not drawn), for which, in data set [1], the Activity entry was “Non-toxic”. The MIC in data set [5] was 16 µg/mL (≈ 35.8 µM); in data set [2], more than 64 µg/mL; in data set [3], more than 64 µg/mL. Besides, in data set [4], the inhibition is less than 20%.

In the case of `CCCC/C(C)=C/C=C(\C)C(=O)c1c(O)cc(CCC/C=C/NC(=O)OC)n(C)c1=O`, the Activity entry in data set [1] is given as “Non-toxic”. Further, the MIC in data set [2] and in data set [3] was more than 64 µg/mL throughout. In data set [6], half-maximal inhibition (IC50) was put at 15 µM.

For the compound `CCCCCC(=O)c1c(O)cc(CCC/C=C/NC(=O)OC)oc1=O`, the Activity entry in data set [1] is reported as “Non-toxic”. The MIC in data set [2] and in data set [3] was more than 64 µg/mL each time. The compound also had an inhibition in data set [4] of less than 20%.

For the compound `COC(=O)N/C=C/CCCc1cc(O)c(C(=O)/C(C)=C\c2ccco2)c(=O)o1`, the Activity entry in data set [1] is “Non-toxic”. In addition, the minimum inhibitory concentration (MIC) in data set [2] and in data set [3] was more than 64 µg/mL each time. In data set [4], this compound returned an inhibition of less than 20%.

With `COC(=O)N/C=C/CCCc1cc(O)c(C(=O)/C=C/c2ccc3[nH]ccc3c2)c(=O)o1`, in data set [1], the Activity entry was “Non-toxic”. The minimum inhibitory concentration (MIC) in data set [2] and in data set [3] was more than 64 µg/mL throughout. The inhibition in data set [4] is less than 20%.

Regarding `CCCCCCCCC(=O)c1c(O)cc(CCC/C=C/NC(=O)OC)oc1=O`, the Activity result in data set [1] is listed as “Non-toxic”. Further, the MIC in data set [2] and in data set [3] was more than 64 µg/mL each time. In data set [4], this compound yielded an inhibition of less than 20%.

In the case of `CCCC/C(C)=C/C=C(\C)C(=O)c1c(O)cc(C(C)CC/C=C/NC(=O)OC)n(C)c1=O` (stereo not drawn), in data set [1], the Activity result was “Non-toxic”. Further, the MIC in data set [2] and in data set [3] was more than 64 µg/mL each time. The same compound gave an IC50 in data set [6] of 20.5 µM.
